This is an account of results in ChEMBL document CHEMBL4130522, “Synthesis and Pharmacological Evaluation of Selective Histone Deacetylase 6 Inhibitors in Melanoma Models” (ACS Med Chem Lett, 2017).

In general, IC50 refers to the midpoint of a concentration-inhibition curve. A word on the half-life: it is the time needed for the level to fall by half in the phase considered.

Activity calls are given as the source filed them.

In data set [1] the target is T1, Protein deacetylase HDAC6 (Homo sapiens, UniProt Q9UBN7).
T1 sequence (Q9UBN7 whole entry): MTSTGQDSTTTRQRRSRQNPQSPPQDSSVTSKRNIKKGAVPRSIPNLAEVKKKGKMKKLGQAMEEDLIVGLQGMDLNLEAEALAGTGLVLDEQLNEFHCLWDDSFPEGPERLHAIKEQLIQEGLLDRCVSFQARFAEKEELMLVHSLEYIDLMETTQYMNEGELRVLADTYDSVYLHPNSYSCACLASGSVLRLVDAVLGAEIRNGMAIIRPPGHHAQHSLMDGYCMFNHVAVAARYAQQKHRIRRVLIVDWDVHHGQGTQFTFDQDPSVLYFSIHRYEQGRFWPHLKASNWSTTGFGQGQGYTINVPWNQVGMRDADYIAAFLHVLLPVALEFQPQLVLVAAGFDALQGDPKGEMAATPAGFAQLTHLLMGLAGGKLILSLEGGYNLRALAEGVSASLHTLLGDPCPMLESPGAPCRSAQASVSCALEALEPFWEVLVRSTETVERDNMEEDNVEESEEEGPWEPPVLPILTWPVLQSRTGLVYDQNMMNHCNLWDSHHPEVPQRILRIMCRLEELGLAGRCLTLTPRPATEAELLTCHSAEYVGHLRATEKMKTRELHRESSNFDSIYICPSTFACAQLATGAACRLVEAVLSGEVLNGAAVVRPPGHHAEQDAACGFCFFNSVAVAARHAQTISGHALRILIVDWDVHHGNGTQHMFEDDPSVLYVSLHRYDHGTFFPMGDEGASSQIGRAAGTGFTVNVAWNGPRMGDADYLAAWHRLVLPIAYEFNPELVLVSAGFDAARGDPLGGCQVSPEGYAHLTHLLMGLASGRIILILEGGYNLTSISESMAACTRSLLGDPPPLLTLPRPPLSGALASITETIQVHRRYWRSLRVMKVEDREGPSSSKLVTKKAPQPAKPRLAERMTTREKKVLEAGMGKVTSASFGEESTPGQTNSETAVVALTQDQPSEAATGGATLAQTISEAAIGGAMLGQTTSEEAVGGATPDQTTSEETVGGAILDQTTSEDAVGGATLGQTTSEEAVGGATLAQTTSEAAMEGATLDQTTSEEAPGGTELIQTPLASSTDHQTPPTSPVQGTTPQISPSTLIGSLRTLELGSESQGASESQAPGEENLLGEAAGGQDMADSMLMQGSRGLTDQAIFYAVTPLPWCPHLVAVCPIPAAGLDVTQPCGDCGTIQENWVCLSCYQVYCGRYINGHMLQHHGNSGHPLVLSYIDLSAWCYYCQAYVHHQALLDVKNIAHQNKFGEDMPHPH
Briefly: Inhibition of recombinant human full length HDAC6 expressed in baculovirus infected Sf9 insect cells using p53 (379 to 382 residues) derived RHKKAc as substrate preincubated for 5 to 10 mins followed by substrate addition measured after 2 hrs by fluorescence assay.

For a further data set, the species on record is Homo sapiens. Briefly: Selectivity ratio of IC50 for recombinant human full length HDAC8 expressed in baculovirus infected Sf9 insect cells to IC50 for recombinant human full length HDAC6 expressed in baculovirus infected Sf9 insect cells.
Another data set addresses Histone deacetylase 1 (Homo sapiens, UniProt Q13547). The data set is described as follows: Inhibition of recombinant human full length HDAC1 expressed in baculovirus infected Sf9 insect cells using p53 (379 to 382 residues) derived RHKKAc as substrate preincubated for 5 to 10 mins followed by substrate addition measured after 2 hrs by fluorescence assay.
For data set [2], the target named is T2, Protein deacetylase HDAC6 (Homo sapiens) (UniProt Q9UBN7).
T2 sequence (whole entry): T1 sequence (Q9UBN7 whole entry)
Briefly: Inhibition of HDAC6 in human WM795 cells assessed as increase in acetylated histone H3 levels at 0.5 to 8 uM after 24 hrs by Western blot method. The data set is classed as cell-based. Summed up:
(§1)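 WM795 human melanoma cells were treated for 24 h across a range of concentrations. Protein extracts were run on SDS-PAGE and immunoblotted with antibodies to HDAC6, α-tubulin, acetylated α-tubulin, histone H3 and acetylated H3. A selective HDAC6 inhibitor and a pan-HDAC inhibitor were included on each blot as positive controls. Blots are representative of three independent experiments.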
In general terms: Immunoblotting shows a protein as a band on a membrane.

Data set [3] relates to Mus musculus. Briefly: Antitumor activity against mouse B16-F10-luc cells xenografted in C57BL/6 mouse assessed as reduction in tumor volume at 20 mg/kg, ip administered daily for 22 days. In kind it is functional, organism-based. An outline of the steps:
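C57BL/6 mice implanted subcutaneously with B16-F10-luc WT cells; daily intraperitoneal dosing at 20 mg/kg for 22 days versus vehicle group; tumor volume and survival monitored throughout.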

The test system of data set [4] is B16. The data set is described as follows: Antiproliferative activity against mouse B16 cells at 1 to 15 uM after 48 hrs by MTS assay. The data set is classed as functional, cell-based. For orientation: Tetrazolium assays rely on reduction of a dye to a coloured formazan, in cell work by metabolically active cells.
Data set [5] has as its target T3, Protein deacetylase HDAC6 (Mus musculus) (UniProt Q9Z2V5).
T3 sequence (whole entry): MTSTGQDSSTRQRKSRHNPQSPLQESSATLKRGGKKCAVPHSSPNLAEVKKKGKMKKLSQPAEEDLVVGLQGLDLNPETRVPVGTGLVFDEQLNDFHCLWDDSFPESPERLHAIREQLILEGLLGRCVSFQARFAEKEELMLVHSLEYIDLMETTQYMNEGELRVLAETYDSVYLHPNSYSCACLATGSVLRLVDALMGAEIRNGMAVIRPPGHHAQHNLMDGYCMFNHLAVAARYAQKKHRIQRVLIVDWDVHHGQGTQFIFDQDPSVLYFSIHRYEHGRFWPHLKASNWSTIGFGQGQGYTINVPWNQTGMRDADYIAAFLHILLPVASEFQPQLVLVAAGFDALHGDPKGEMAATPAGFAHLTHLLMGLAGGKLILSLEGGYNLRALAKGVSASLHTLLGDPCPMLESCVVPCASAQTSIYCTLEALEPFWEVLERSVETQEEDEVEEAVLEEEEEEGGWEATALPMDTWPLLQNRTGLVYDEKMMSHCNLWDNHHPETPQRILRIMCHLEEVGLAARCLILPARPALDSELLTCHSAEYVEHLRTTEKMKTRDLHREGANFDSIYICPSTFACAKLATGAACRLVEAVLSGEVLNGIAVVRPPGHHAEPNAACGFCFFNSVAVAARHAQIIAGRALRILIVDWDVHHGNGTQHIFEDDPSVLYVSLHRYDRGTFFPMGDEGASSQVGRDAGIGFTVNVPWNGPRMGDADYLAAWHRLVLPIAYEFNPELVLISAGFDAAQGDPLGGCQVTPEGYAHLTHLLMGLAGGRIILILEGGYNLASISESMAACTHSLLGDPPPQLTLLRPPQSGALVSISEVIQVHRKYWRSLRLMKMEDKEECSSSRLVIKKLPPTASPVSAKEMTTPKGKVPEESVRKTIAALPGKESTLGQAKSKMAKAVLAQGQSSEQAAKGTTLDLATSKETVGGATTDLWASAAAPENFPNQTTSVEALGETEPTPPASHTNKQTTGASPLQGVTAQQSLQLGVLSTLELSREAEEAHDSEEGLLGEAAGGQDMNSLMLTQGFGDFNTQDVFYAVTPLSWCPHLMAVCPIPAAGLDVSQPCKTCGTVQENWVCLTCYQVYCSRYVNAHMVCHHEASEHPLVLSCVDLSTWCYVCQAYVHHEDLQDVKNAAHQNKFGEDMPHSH
The data set is described as follows: Inhibition of HDAC6 in C57BL/6 mouse primary peritoneal macrophages assessed as decrease in IL-10 production at 3 uM after 24 hrs by ELISA. An outline of the steps: (§2)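 Cells (primary peritoneal elicited macrophages from C57BL/6 mice, or RAW264.7 murine macrophages) stimulated with LPS 1 µg/mL, with or without 3 µM compound, for 24 h; supernatants collected and IL-10 quantified by ELISA; statistics versus untreated cells.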

The species entered for data set [6] is Mus musculus. The data set is described as follows: Antiproliferative activity against mouse SM1 cells at 1 to 15 uM after 48 hrs by MTS assay. The data set is classed as functional, cell-based.
Data set [7] deals with Mus musculus. Briefly: Antitumor activity against mouse B16-F10-luc cells xenografted in C57BL/6 SCID mouse assessed as tumor growth inhibition at 20 mg/kg, ip administered daily for 20 days. In kind it is functional, organism-based.
The species entered for data set [8] is Mus musculus. The data set is described as follows: Antiproliferative activity against mouse FcMCL cells at 1 to 15 uM after 48 hrs by MTS assay. In kind it is functional, cell-based.
Data set [9] addresses T2, Protein deacetylase HDAC6 (Homo sapiens). Briefly: Inhibition of HDAC6 in human WM795 cells assessed as increase in acetylated alpha-tubulin levels at 0.5 to 8 uM after 24 hrs by Western blot method. In kind it is cell-based. An outline of the steps:
as §1

A short description of data set [10]: Half life in mouse liver microsomes at 200 uM in presence of NADPH by LC-MS/MS analysis. The data set is classed as ADME, microsome. Background: Liver microsomes are a subcellular fraction often used to study metabolism.
Data set [11] deals with T3, Protein deacetylase HDAC6 (Mus musculus). Briefly: Inhibition of HDAC6 in mouse RAW264.7 cells assessed as decrease in IL-10 production at 3 uM after 24 hrs by ELISA. In kind it is cell-based. An outline of the steps: as §2
Data set [12] can be described thus: Half life in human liver microsomes at 200 uM in presence of NADPH by LC-MS/MS analysis. In kind it is ADME, microsome.
The nature of data set [13]: Antitumor activity against mouse B16-F10-luc cells xenografted in C57BL/6 mouse assessed as mouse survival rate at 20 mg/kg, ip administered daily for 22 days (reference value: 40%). The conditions noted are these: 528 h. The data set is classed as functional.
Data set [14] has as its target T2, Protein deacetylase HDAC6 (Homo sapiens). The data set is described as follows: Inhibition of recombinant human full length HDAC6 expressed in baculovirus infected Sf9 insect cells up to 30 uM using p53 (379 to 382 residues) derived RHKKAc as substrate preincubated for 5 to 10 mins followed by substrate addition measured after 2 hrs by fluorescence assay.
Data set [15] is filed under the species Mus musculus. The data set is described as follows: Antiproliferative activity against mouse FcMCL cells at lower concentration after 48 hrs by MTS assay. In kind it is functional, cell-based.
In data set [16] the test system is B16. Briefly: Antiproliferative activity against mouse B16 cells at lower concentration after 48 hrs by MTS assay. The data set is classed as functional, cell-based.

Chain of Histone deacetylase 1 (Q13547 whole entry, the tested form may be a part): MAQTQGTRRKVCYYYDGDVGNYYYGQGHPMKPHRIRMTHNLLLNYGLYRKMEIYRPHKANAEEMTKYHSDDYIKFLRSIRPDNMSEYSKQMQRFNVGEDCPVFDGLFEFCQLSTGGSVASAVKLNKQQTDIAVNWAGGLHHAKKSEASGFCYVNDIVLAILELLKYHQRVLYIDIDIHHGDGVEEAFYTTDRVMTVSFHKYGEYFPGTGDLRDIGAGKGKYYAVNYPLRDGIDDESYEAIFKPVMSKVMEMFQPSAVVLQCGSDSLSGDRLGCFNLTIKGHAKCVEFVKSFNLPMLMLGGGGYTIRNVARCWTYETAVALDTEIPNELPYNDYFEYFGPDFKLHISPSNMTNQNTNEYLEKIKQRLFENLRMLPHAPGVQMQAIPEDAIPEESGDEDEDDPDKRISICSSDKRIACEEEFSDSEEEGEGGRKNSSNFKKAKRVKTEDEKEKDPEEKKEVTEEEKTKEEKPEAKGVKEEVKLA

For `O=C(NO)c1ccc(CN(CCCCO)C(=O)Nc2ccccc2)cc1`, the IC50 was determined as 0.87 nM in [1] (read-out: IC50) and 2910 nM at Histone deacetylase 1. Also, in the data set listed under Homo sapiens, the Ratio IC50 was more than 500.
With `CCCCN(C(=O)Nc1cccc(N(C)C)c1)c1ccc(C(=O)NO)cc1`, the IC50 is 1790 nM in [1] (read-out: IC50) and more than 30000 nM on Histone deacetylase 1.
As to `CCCCN(Cc1ccc(C(=O)NO)cc1)C(=O)NCCN1CCCC1`, the IC50 in data set [1] (read-out: IC50) amounted to 74 nM; at Histone deacetylase 1, 14400 nM.
Turning to `CCCCN(Cc1ccc(NC(=O)CN)cc1)C(=O)Nc1ccccc1`, the IC50 result in data set [1] (sf9) was “Not Active”.
Regarding `CCCCN(Cc1ccc(/C(N)=N/O)cc1)C(=O)Nc1ccccc1`, in [1] (sf9), the IC50 result was “Not Active”.
The same measure, in the same setting: next, `CCCCN(Cc1ccc(NC(=O)[C@H](C)N)cc1)C(=O)Nc1ccccc1`: “Not Active”.
In the case of `CCCCN(Cc1ccc(C(=O)NO)cc1)C(=O)Nc1ccc2cn[nH]c2c1`, in [2], the inhibition entry is “inactive”. For the same compound, the result in the data set on Mus musculus [3], with B16 [4], in the data set listed under Mus musculus [6] and in the data set filed under Mus musculus [8] was Active. Moreover, the inhibition result in data set [5], in data set [9] and in data set [11] was “Active” in each case. Further, in the data set with Mus musculus [7], the TGI entry is “inactive”. For the same compound, the IC50 in [1] (read-out: IC50) is 1.6 nM. For the same compound, the Ratio IC50 in the data set filed under Homo sapiens was more than 500. Besides, the half-life at 200 µM was found to be 3.98 h in data set [10] and 6.8 h in data set [12]. For the same compound, the survival at 20 mg/kg in data set [13] came out at 100%.
For the compound `CC(C)CN(Cc1ccc(C(=O)NO)cc1)C(=O)Nc1ccccc1`, the IC50 in [1] (read-out: IC50) is 12 nM; on Histone deacetylase 1, 6130 nM.
On to `CN1CCc2c(c3ccccc3n2Cc2ccc(C(=O)NO)cc2)C1`, for which the outcome with Mus musculus [3] was Active.
On to `O=C(O)c1ccc(CN(CCCCO)C(=O)Nc2ccccc2)cc1`, for which the 50% inhibitory concentration (IC50) result in [1] (sf9) is given as “Not Active”. The inhibition result in [14] was “inactive”.
Take `CCCCN(Cc1ccc(C(=O)NO)cc1)C(=O)Nc1ncccn1`: the inhibition entry in data set [2] is “inactive”. Also, the result in the data set with B16 [4], in the data set filed under Mus musculus [6] and in the data set listed under Mus musculus [8] was Active. Moreover, in data set [1] (read-out: IC50), the IC50 amounted to 6 nM. For the same compound, the inhibition entry in [9] is “Active”.
Take `CCCCN(Cc1ccc(C(=O)NO)cc1)C(=O)Nc1ccccc1`: in data set [2], the inhibition entry is “inactive”. In [9], the inhibition entry is “Active”.
On to `CCCCN(Cc1ccc(C(=O)NO)cc1)C(=O)Nc1cccc(N(C)C)c1`, for which the inhibition result in data set [2] is “inactive”. The IC50 in [1] (read-out: IC50) is 1.7 nM. Besides, the Ratio IC50 in the data set listed under Homo sapiens was more than 500. Also, the inhibition result in [9] is “Active”. For the same compound, the outcome in the data set listed under Mus musculus [15] and in the data set with B16 [16] was Active.
Consider `CCCCN(Cc1ccc(N(O)C=O)cc1)C(=O)Nc1ccccc1`, for which the 50% inhibitory concentration (IC50) is 1020 nM in data set [1] (read-out: IC50) and more than 30000 nM at Histone deacetylase 1.
`CCCCN(Cc1ccc(C(=O)NO)cc1)C(=O)Nc1cc(C)ccn1`: the IC50 stood at 43 nM in data set [1] (read-out: IC50) and 7540 nM at Histone deacetylase 1.
